ChEMBL document CHEMBL1138189 (J Med Chem, 2006)
Where “and” joins values, the source holds several entries; their conditions need not be identical. Equal values may be shown once.

Columns and labels:
[1] = target: T1, Adenosine receptor A1 (Homo sapiens, UniProt P30542); test: Displacement of [3H]DPCPX from human adenosine A1 receptor expressed in CHO cells; assay type: cell-based
T1 sequence (P30542 whole entry): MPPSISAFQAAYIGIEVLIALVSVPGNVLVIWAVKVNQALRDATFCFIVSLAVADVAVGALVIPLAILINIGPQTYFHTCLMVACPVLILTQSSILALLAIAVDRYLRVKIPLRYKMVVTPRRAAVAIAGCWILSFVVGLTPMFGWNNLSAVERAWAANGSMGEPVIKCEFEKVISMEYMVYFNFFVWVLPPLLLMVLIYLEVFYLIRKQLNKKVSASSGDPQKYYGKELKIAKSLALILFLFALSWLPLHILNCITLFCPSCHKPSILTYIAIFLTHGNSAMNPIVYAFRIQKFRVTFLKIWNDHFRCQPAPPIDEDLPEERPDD
Summary of the method: (§1)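 CHO membranes bearing recombinant human A1 receptor, in 50 mM Tris HCl pH 7.4, incubated 120 min at 25 °C with 1 nM [3H]DPCPX and 6-8 test concentrations. CHA defined nonspecific binding. Bound and free label were separated on GF/B glass-fiber filters and counted. […] Means ± SEM.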

[2] = target: Adenosine receptor A2a (Homo sapiens, UniProt P29274); test: Displacement of [3H]ZM-241385 from human adenosine A2A receptor expressed in HEK293 cells; assay type: cell-based
Summary of the method: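 Human A2A receptor membranes in 50 mM Tris HCl, 10 mM MgCl2, pH 7.4, competed against [3H]-ZM241385 at 6-8 test concentrations for 60 min at 25 °C. NECA defined nonspecific binding. Bound label was collected on glass-fiber filters by filtration and counted. Means ± SEM.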

[3] = target: T2, Adenosine receptor A3 (Homo sapiens, UniProt P0DMS8); test: Displacement of [3H]MRE3008-F20 from human adenosine A3 receptor expressed in HEK293 cells; assay type: cell-based
T2 sequence (P0DMS8 whole entry): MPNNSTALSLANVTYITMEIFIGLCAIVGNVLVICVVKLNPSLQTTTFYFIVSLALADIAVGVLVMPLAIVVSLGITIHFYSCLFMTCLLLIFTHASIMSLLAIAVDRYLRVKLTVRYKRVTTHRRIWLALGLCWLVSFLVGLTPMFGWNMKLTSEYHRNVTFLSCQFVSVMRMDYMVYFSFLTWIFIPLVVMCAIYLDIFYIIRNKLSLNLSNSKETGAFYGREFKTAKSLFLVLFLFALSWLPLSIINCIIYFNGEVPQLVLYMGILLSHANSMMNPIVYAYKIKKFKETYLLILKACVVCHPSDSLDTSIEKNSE
Summary of the method: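 Assays ran in duplicate with 1 nM [3H]MRE3008-F20 on human A3 receptor membranes in 50 mM Tris HCl, 10 mM MgCl2, pH 7.4, at 6-8 ligand concentrations, for 120 min at 4 °C. Bound label was separated by GF/B filtration and counted. Means ± SEM.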

[4] = target: Adenosine receptors; A1 & A3 (Homo sapiens) (UniProt P30542+P0DMS8); test: Selectivity for human adenosine A3 over human adenosine A1 receptor; assay type: protein assay
[5] = target: T3, Adenosine receptor A2b (Homo sapiens, UniProt P29275); test: Inhibition of NECA-stimulated cAMP accumulation in CHO cells expressing human adenosine A2B receptor; assay type: functional, cell-based
T3 sequence (P29275 whole entry): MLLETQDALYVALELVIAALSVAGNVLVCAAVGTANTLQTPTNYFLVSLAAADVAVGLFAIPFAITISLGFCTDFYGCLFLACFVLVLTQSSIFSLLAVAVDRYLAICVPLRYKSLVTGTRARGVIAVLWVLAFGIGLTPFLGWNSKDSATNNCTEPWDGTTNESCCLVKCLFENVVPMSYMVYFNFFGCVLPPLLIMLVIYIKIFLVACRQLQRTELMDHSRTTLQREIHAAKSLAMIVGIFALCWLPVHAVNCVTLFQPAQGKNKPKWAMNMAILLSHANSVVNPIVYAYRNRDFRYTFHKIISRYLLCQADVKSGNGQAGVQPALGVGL
Summary of the method: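 Trypsinized A2B-transfected CHO cells (1 × 10⁶ per assay) were preincubated 10 min at 37 °C in pH 7.4 salt buffer with 2 IU/mL adenosine deaminase and Ro 20-1724, then stimulated with 100 nM NECA plus antagonist. Stopped with cold 6% TCA, ether-extracted, and cAMP measured by [3H]cAMP competition with adrenal binding protein. IC50 derived.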

[6] = target: Adenosine receptors; A2a & A3 (Homo sapiens) (UniProt P0DMS8+P29274); test: Selectivity for human adenosine A3 over human adenosine A2A receptor; assay type: protein assay
[7] = target: T4, Adenosine receptor A2b (Homo sapiens) (UniProt P29275); test: Inhibition of NECA-stimulated cAMP accumulation in CHO cells expressing human adenosine A2B receptor at 1 uM; assay type: functional, cell-based
T4 sequence (whole entry): T3 sequence (P29275 whole entry)

[8] = target: T5, Adenosine receptor A1 (Homo sapiens) (UniProt P30542); test: Inhibition of [3H]DPCPX binding to human adenosine A1 receptor expressed in CHO cells at 1 uM; assay type: cell-based; summary of the method: as §1
T5 sequence (whole entry): T1 sequence (P30542 whole entry)

Adenosine receptors; A2a & A3 (Homo sapiens), sequence (P29274 whole entry, looked up, one chain of several): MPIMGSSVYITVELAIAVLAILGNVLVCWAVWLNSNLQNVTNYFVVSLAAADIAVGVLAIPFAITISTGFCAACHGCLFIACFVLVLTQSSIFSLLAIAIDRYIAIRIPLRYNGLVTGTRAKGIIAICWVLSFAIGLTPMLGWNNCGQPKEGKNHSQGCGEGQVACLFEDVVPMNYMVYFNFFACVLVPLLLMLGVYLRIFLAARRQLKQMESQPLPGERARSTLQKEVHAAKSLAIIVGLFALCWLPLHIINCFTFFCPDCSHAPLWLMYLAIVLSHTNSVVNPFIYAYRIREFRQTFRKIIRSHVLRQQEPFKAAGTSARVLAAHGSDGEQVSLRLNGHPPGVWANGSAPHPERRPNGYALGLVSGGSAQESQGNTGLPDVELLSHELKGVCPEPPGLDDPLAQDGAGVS
Adenosine receptor A2a, sequence (P29274 whole entry): as the sequence (P29274 whole entry, looked up, one chain of several) above

Ki [1] [nM]	Ki [2] [nM]	Ki [3] [nM]	Ratio Ki [4]	IC50 [5] [nM]	Ratio Ki [6]	inhibition [7]	inhibition [8] [%]	IC50 ([5]; cho) [nM]	Compound
800	110	3.5	228	320	31				Cn1cc2c(nc(NC(=O)Nc3cccc[n+]3[O-])n3nc(-c4ccco4)nc23)n1
355	110			> 1000					Cn1cc2c(nc(NC(=O)Nc3ccncc3)n3nc(-c4ccco4)nc23)n1 [listing 1 of 3 here]
> 1000	282	28	> 36	> 1000	10	6%	20		Cn1cc2c(nc(NC(=O)Nc3cc[n+](C)cc3)n3nc(-c4ccco4)nc23)n1
245	155	0.55		> 1000					Cn1cc2c(nc(NC(=O)Nc3cccnc3)n3nc(-c4ccco4)nc23)n1 [listing 1 of 3 here]
210	140	0.35						> 1000	Cn1cc2c(nc(NC(=O)Nc3ccccn3)n3nc(-c4ccco4)nc23)n1 [listing 1 of 3 here]
330	42	5.3	62	244	8				Cn1cc2c(nc(NC(=O)Nc3ccc[n+](C)c3)n3nc(-c4ccco4)nc23)n1
550	75	10	55	260	7.5				Cn1cc2c(nc(NC(=O)Nc3ccc[n+]([O-])c3)n3nc(-c4ccco4)nc23)n1
400	64	1.3	307	280	49				Cn1cc2c(nc(NC(=O)Nc3cccc[n+]3C)n3nc(-c4ccco4)nc23)n1
260	65							> 1000	Cn1cc2c(nc(NC(=O)Nc3ccncc3)n3nc(-c4ccco4)nc23)n1 [listing 2 of 3 here]
> 1000	400	11	> 90	> 1000	36	4%	20		Cn1cc2c(nc(NC(=O)Nc3ccoc3)n3nc(-c4ccco4)nc23)n1
			530 and 600		360 and 400	20% and 16%			Cn1cc2c(nc(NC(=O)Nc3ccccn3)n3nc(-c4ccco4)nc23)n1 [listing 2 of 3 here]
> 1000	60	12	> 83	250	5		22		Cn1cc2c(nc(NC(=O)Nc3cc4ccccc4o3)n3nc(-c4ccco4)nc23)n1
> 1000	153	21	> 47	> 1000	7.3	12%	35		Cn1cc2c(nc(NC(=O)Nc3cc[n+]([O-])cc3)n3nc(-c4ccco4)nc23)n1
> 1000	350	16	> 62.5	> 1000	22	8%	25		Cn1cc2c(nc(NC(=O)Nc3ccco3)n3nc(-c4ccco4)nc23)n1
			445 and 522		281 and 284	18% and 24%			Cn1cc2c(nc(NC(=O)Nc3cccnc3)n3nc(-c4ccco4)nc23)n1 [listing 2 of 3 here]
> 1000	410	3.5	> 286	> 1000	117	31%	24		Cc1sccc1NC(=O)Nc1nc2nn(C)cc2c2nc(-c3ccco3)nn12
230	125	0.44						> 1000	Cn1cc2c(nc(NC(=O)Nc3cccnc3)n3nc(-c4ccco4)nc23)n1 [listing 3 of 3 here]
						12% and 20%			Cn1cc2c(nc(NC(=O)Nc3ccncc3)n3nc(-c4ccco4)nc23)n1 [listing 3 of 3 here]
265	180	0.5		> 1000					Cn1cc2c(nc(NC(=O)Nc3ccccn3)n3nc(-c4ccco4)nc23)n1 [listing 3 of 3 here]
> 1000	810	110	> 9	> 1000	7.3	17%	12		Cn1cc2c(nc(NC(=O)Nc3ccc4ccccc4n3)n3nc(-c4ccco4)nc23)n1
> 1000	920	10	> 100	> 1000	92	20%	10		Cc1ccc(NC(=O)Nc2nc3nn(C)cc3c3nc(-c4ccco4)nn23)s1
